Data from the RNAGym collection of RNA variant scans (doi:10.1126/science.aae0568).
This sample holds only a part of the variants without activity.

B1: tRNA (parent)
chain: GUUCCGUUGGCGUAAUGGUAACGCGUCUCCCUCCUAAGGAGAAGACUGCGGGUUCGAGUCCCGUACGGAACG

Variants of: B1
Test: yeast fitness relative to wild type (ratio to wild type); higher = fitter; tRNA-Arg(CCU), competitive growth, 37 C, YPD
In short: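 Changes in genotype frequencies gave Darwinian fitness relative to wild type. Frequencies were read by 100-nucleotide paired-end sequencing of gene amplicons before and after pooled Saccharomyces cerevisiae strains, carrying tRNA-Arg(CCU) gene variants at the native locus, were competed in YPD at 37°C for 24 hours in six replicates. A genotype was kept only with ≥ 100 starting reads, and estimates < 0.5 were set to 0.5.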

Which yeast fitness does the source give for GUUCCGUUGGCGUAAUGGUAACGCAUCUCCCUCCUAAGGAGAAGGCUGCCGGUUCGAGUCCCGUACGGAACG [G25A A45G G50C] here?
Its yeast fitness is 0.516.

For GUUCCGUUGGCGUAAUGGUAACGUGGCUCCCUCCUAAGGAGAAGACUGCGAGUUCGAGUCCCGUACGGAACG [C24U U26G G51A], which yeast fitness is on record?
Its yeast fitness is no more than 0.5.

With GUUCCGUUGGCGUAAUGGUAACGUGUCUCCCUCCUAAGGAGAAGACUACGAGUUCGAGUCCCGUACGGAACG [C24U G48A G51A] as the variant, how does the yeast fitness read?
The yeast fitness was 0.665.

Which yeast fitness does the source give for GUUCCGUUGGCGUAAUGGUAACGUGUCUCCCUCCUAAGGAGAAGACUGCGGGUUCGAGUUCCGUACGGAACG [C24U C60U] here?
The yeast fitness was 0.797.

For GUUCCGUUGGCGUAAUGGUAACGUGUCUCCCUCCUAAGGAGAAGACUGGGGGUUCGAGUCCCAUACGGCACG [C24U C49G G63A A69C], which yeast fitness is on record?
The yeast fitness was no more than 0.5.

Which yeast fitness does the source give for GUUCCGUUGGCGUAAUGGUAACGCAUCUUCGUCCUAAGGAGAAGACUGCGGGUUUGAGUCCCGUACCGAACG [G25A C29U C31G C55U G67C] here?
Its yeast fitness is no more than 0.5.

Which yeast fitness does the source give for GUUCCGUUGGCGUAAUGGUAACGCAUGUCCCUCCUAAGGAGAAGACUGCGGGUUCGAGUCGCGUACGGAACG [G25A C27G C61G] here?
Its yeast fitness is 0.574.

With GUUCCGUUGGCGUAAUGGUAACGUGUCUCCCUCCUAAGGAAAAGACUGCGGGUUCGAGUCCAGUACGGAACG [C24U G41A C62A] as the variant, how does the yeast fitness read?
The yeast fitness was 0.605.

For GUUCCGUUGGCGUAAUGGUAACGCAUCUACCUCCUAAGGAGAAGAGUGCGAGUUCGAGUCCCGUACGGAACG [G25A C29A C46G G51A], which yeast fitness is on record?
Its yeast fitness is no more than 0.5.

For GUUCCGUUGGCGUAAUGGUAACGUGUCUCCCUCCUAAGGAGAAGACUGCGGGUUGGAGUCCCGUACGGAACG [C24U C55G], which yeast fitness is on record?
The yeast fitness was 0.638.

For GUUCCGUUGGCGUAAUGGUAACGUGUCUCCCUCCUAAGGAGAAGACUGCGGGUUUGAGUCCCGUACGGAACG [C24U C55U], which yeast fitness is on record?
Its yeast fitness is 0.854.

Which yeast fitness does the source give for GUUCCGUUGGCGUAAUGGUAACGCAUCUCCCUCCUAAGGGGAAGACUGCGGGUUCGAGUCCCGUACGGAACG [G25A A40G] here?
Its yeast fitness is 0.972.

With GUUCCGUUGGCGUAAUGGUAACGUAUCUCUCUCCUAAGGAGAAGACUGCGGGUUCGAGUCCCGUACGGAACG [C24U G25A C30U] as the variant, how does the yeast fitness read?
Its yeast fitness is 0.684.

With GUUCCGUUGGCGUAAUGGUAACGCAUCUCCUUCCUAAGGAGAAGACGGCGGGUUAGGGUCCCGUCCGGACCG [G25A C31U U47G C55A A57G A65C A70C] as the variant, how does the yeast fitness read?
The yeast fitness was no more than 0.5.

Which yeast fitness does the source give for GUUCCGUUGGCGUAAUGGUAACGCAUCUCCCUCCUCAGGAGAAGACUGCGGGUUCGAGUCCCGUACGGAACG [G25A A36C] here?
The yeast fitness was 0.52.

Which yeast fitness does the source give for GUUCCGUUGGCGUAAUGGUAACGUGUCUCCCUCCUAAGGAGAAGACUGCGGAUUCAAGUCCCGUACGGAACG [C24U G52A G56A] here?
The yeast fitness was 0.703.

With GUUCCGUUGGCGUAAUGGUAACGCAUCUCCCUCCUUAGGAGAAGAGUGCGGGUUCGAGUCCAGUACGGCACG [G25A A36U C46G C62A A69C] as the variant, how does the yeast fitness read?
The yeast fitness was no more than 0.5.

With GUUCCGUUGGCGUAAUGGUAACGUGUCUCCCUCCUAAGGAAAAGACUGCGGGUUCGAGUCCAGUACGGUACG [C24U G41A C62A A69U] as the variant, how does the yeast fitness read?
Its yeast fitness is no more than 0.5.

Which yeast fitness does the source give for GUUCCGUUGGCGUAAUGGUAACGUGUCUCCCUCCUAAGGAGAAGACUGCGGGUUCGAGUCCCAUACGGAACG [C24U G63A] here?
The yeast fitness was 0.869.

Which yeast fitness does the source give for GUUCCGUUGGCGUAAUGGUAACGUGUCUCCCUCCUAAGGAGAAGACUGCGGGUUCGAGUCCCCUACGGAACG [C24U G63C] here?
The yeast fitness was 0.771.

With GUUCCGUUGGCGUAAUGGUAACGCAUCUCCGUCCUAAGGAGAAGUCUGCGGGUUCGAGUCUCGUACGGAACG [G25A C31G A45U C61U] as the variant, how does the yeast fitness read?
Its yeast fitness is 0.727.

Which yeast fitness does the source give for GUUCCGUUGGCGUAAUGGUAACGUGUCUCCCGCCUAAGGUGAAGACUGCGGGUUCGAGUCCCGGGCGGAACG [C24U U32G A40U U64G A65G] here?
Its yeast fitness is no more than 0.5.

For GUUCCGUUGGCGUAAUGGUAACGUGUCUCCCUCCUAAGGAGAAGACUGCGGGUUCGAGACCCGUUCGGAACG [C24U U59A A65U], which yeast fitness is on record?
Its yeast fitness is no more than 0.5.

For GUUCCGUUGGCGUAAUGGUAACGUCUCUCCCUCCUAAGGAGAAGACUGCGGGUUCAAGUCCCGUACGGAACG [C24U G25C G56A], which yeast fitness is on record?
Its yeast fitness is 0.882.

With GUUCCGUUGGCGUAAUGGUAACGUGUCUCCCUCCUAAGGAGAAAACUGCGGGUUCGAGUUCAGUACGGAACG [C24U G44A C60U C62A] as the variant, how does the yeast fitness read?
Its yeast fitness is no more than 0.5.

For GUUCCGUUGGCGUAAUGGUAACGUGUCUCCCACCUAAAGAGAAGACUGCGGGUUCGUGUCCCGUACGUAACG [C24U U32A G38A A57U G68U], which yeast fitness is on record?
The yeast fitness was no more than 0.5.

Which yeast fitness does the source give for GUUCCGUUGGCGUAAUGGUAACGUGUCUCCCUCCUAAGGAGAAGACUGCGGGUGCGAGUCCCGUACGGAACG [C24U U54G] here?
Its yeast fitness is 0.577.

For GUUCCGUUGGCGUAAUGGUAACGCAUCUCGCUCAUAAGGAGAAGACUGGGGGUUCGAGUCCCGUACGGAACG [G25A C30G C34A C49G], which yeast fitness is on record?
The yeast fitness was no more than 0.5.

For GUUCCGUUGGCGUAAUGGUAACGUGUCUCCCUCCUAAAGAGAAGACUGCGGGUUCGAGUCCCGUACGGAACG [C24U G38A], which yeast fitness is on record?
Its yeast fitness is 0.819.

For GUUCCGUUGGCGUAAUGGUAACGCAUCUCUCUCCUCAGGAGAAGACUGCGGGUUCGAGUCCCGUACGGAACG [G25A C30U A36C], which yeast fitness is on record?
The yeast fitness was no more than 0.5.

With GUUCCGUUGGCGUAAUGGUAACGUGUCCCCCUCCUAAGGCGAAGACUGCGGGUUCGAGUCCCGUACGCAACG [C24U U28C A40C G68C] as the variant, how does the yeast fitness read?
The yeast fitness was no more than 0.5.

With GUUCCGUUGGCGUAAUGGUAACGCAUCUCCCUCCUAAGGAGACGACUGCGGGUUCGAGCCCCGUACGGAACG [G25A A43C U59C] as the variant, how does the yeast fitness read?
The yeast fitness was 0.71.

With GUUCCGUUGGCGUAAUGGUAACGUGUCUCCCCCCUAAGGAGAAGAAUGCGGGUUCGAGUCCCGUACGGAUCG [C24U U32C C46A A70U] as the variant, how does the yeast fitness read?
The yeast fitness was 0.65.

For GUUCCGUUGGCGUAAUGGUAACGUGGCUCUCUCCUAAGCAGAAGACUGCGGGUUCGAGUCCCGUACAGUACG [C24U U26G C30U G39C G67A A69U], which yeast fitness is on record?
The yeast fitness was no more than 0.5.

With GUUCCGUUGGCGUAAUGGUAACGCAUCUCCCUCCUAAGGAGGACACUGGGGGUUCGAGUCCCGUACGGAUCG [G25A A42G G44C C49G A70U] as the variant, how does the yeast fitness read?
Its yeast fitness is no more than 0.5.

With GUUCCGUUGGCGUAAUGGUAACGCAUCUCCCUCCUAAGGUGAAGACUGCGGGUUCGACUCCCGUACGGAACG [G25A A40U G58C] as the variant, how does the yeast fitness read?
The yeast fitness was 0.973.

With GUUCCGUUGGCGUAAUGGUAACGCAUGUCCCUGCUAAGAAGAAGAUUGCGGGUUCGAGUCUCGUACGGUACG [G25A C27G C33G G39A C46U C61U A69U] as the variant, how does the yeast fitness read?
Its yeast fitness is no more than 0.5.
